Inhibition, IC50 and inhibition data for 62 compounds are collected here from ChEMBL document CHEMBL1125534, “Omega-[(omega-arylalkyl)aryl]alkanoic acids: a new class of specific LTA4 hydrolase inhibitors” (J Med Chem, 1992).

Experiment [1] in a line: Inhibition of LTB4 biosynthesis by porcine leukocytes at LTA4 hydrolase level at a concentration of 2*10e-5 M. In kind it is functional, Sus scrofa. The essentials: (§1)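 Porcine leukocyte homogenate (cells at 10⁸/mL, sonicated) with CaCl₂ and ATP each at 2 mmol/L final. Preincubated 3 min at 25 °C with inhibitor (in ethanol or PBS) plus 5,8,11,14-[…] acid 4 μmol/L final to block 12-LO. Then incubated 5 min at 37 °C with [1-¹⁴C]arachidonic acid. LTB₄ and 6-trans-isomers separated by HPLC with radioactivity detection. Mean of ≥3 experiments.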

The nature of experiment [2]: Evaluated for the inhibitory activity against Leukotriene A4 hydrolase. Also noted: species or system Sus scrofa. The essentials: as §1
For experiment [3], the system named is Leukotriene A-4 hydrolase (Sus scrofa). The experiment can be described thus: Inhibition of LTA4 hydrolase mediated LTB4 biosynthesis by porcine leukocytes at 2*10e-5M.
Experiment [4] has the same test system. In words: Inhibitory activity against Leukotriene A4 hydrolase at 100 mg/kg (po) in rat plasma extracts.
For experiment [5] the test system is unchanged. In words: Inhibitory activity against Leukotriene A4 hydrolase at 5 mg/kg (po) in rat plasma extracts.
Experiment [6] shares this test system. The experiment can be described thus: Inhibitory activity Leukotriene A4 hydrolase at 5 mg/kg (po) in rat plasma.
Experiment [7] has the same test system. The experiment can be described thus: Inhibitory activity against Leukotriene A4 hydrolase at 30 mg/kg (po) in rat plasma extracts.
For experiment [8] the test system is unchanged. The experiment can be described thus: Inhibitory activity against Leukotriene A4 hydrolase at 100 mg/kg (po) in rat plasma.

The structures appear in SMILES notation.

Usually Inhibition stands for the change of the read-out against control, counted positive when it falls. The low end stands for little suppression, the high end for strong suppression. For `O=C(O)CCCCC[S+]([O-])c1ccc(CCCc2ccccc2)s1` (configuration not stated), the Inhibition in experiment [1] is given as 0%. In experiment [1], `O=C(O)CCCCCCc1ccc(Cc2cccnc2)cc1` had an Inhibition of 65%.

`O=C(O)CCCCCc1ccc(CCCc2ccccc2)cc1` came in with an Inhibition in experiment [1] of 43%. The same measure, in the same setting: the same measure for `O=C(O)CCCCCS(=O)(=O)c1ccc(CCCc2ccccc2)s1`: 0%. Take `O=C(O)CCCC(=O)NCc1ccc(CCCc2ccccc2)s1`: the Inhibition in experiment [1] worked out at 38%. Still for that read-out and setting: the same measure for `O=C(O)CCCCCCc1ccc(Cc2ccc3ccccc3c2)cc1`: 22%. Usually IC50 stands for the concentration at which inhibition is half-maximal. Read a high IC50 as a need for much substance. For orientation: inhibition means the relative decrease from the control value, in per cent. Low values mean little suppression, high ones strong suppression. As to `O=C(O)CCCCCCc1ccc(Cc2ccccc2)cc1`, the IC50 in experiment [2] turned out to be 3 µM. In addition, in experiment [3], the inhibition was determined as 79%.

Regarding `O=C(O)CCCCCCc1ccc(Cc2ccccc2)s1`, in experiment [2], the half-inhibitory concentration (IC50) is 15 µM. This compound also registered an inhibition in experiment [3] of 51%. For `O=C(O)CCCCCCc1ccc(CCc2ccccc2)cc1` the same measures were 30 µM and 43%. Consider `O=C(O)CCCCCCc1ccc(Cc2ccnc3ccccc23)cc1`, for which the Inhibition in experiment [1] is 0%. For the compound `O=C(O)CCCCCCc1ccc(Cc2ccc(Cl)cc2)cc1`, the inhibition is 7% in experiment [4], 22% in experiment [5] and 73% in experiment [3]. Half-maximal inhibition in experiment [2] (IC50) was put at 7.2 µM.

In experiment [1], `O=C(O)CCCCCC(=O)c1ccc(CCCc2ccccc2)cc1` yielded an Inhibition of 27%. `O=C(O)CCCCCCc1ccc(CCCc2ccc(Cl)cc2)s1`: the Inhibition in experiment [1] amounted to 63%. In experiment [1], `O=C(O)CCCNC(=O)Cc1ccc(CCCc2ccccc2)s1` came in with an Inhibition of 12%.

`COc1ccc(CCCc2ccc(SCCCCCC(=O)O)cc2)cc1` yielded an Inhibition in experiment [1] of 35%. `O=C(O)COCCCCc1ccc(CCCc2ccccc2)s1`: the inhibition in experiment [4] was 73%; in experiment [6], 40%; in experiment [7] it was 54%; in experiment [3], 90%. Further, inhibition in experiment [2] was half-maximal at 1.5 µM (IC50). Turning to `O=C(O)CCCCCSc1ccc(CCCc2ccccc2)s1`, the inhibition in experiment [4] was determined as 19%; in experiment [5], 4%; in experiment [7], 19%; in experiment [3], 79%. The compound also showed an IC50 in experiment [2] of 2.8 µM. Regarding `COc1ccc(CCCc2ccc(CCCCCCC(=O)O)s2)cc1`, half-maximal inhibition in experiment [2] (IC50) required 9.7 µM. The inhibition in experiment [3] came to 80%. With `CC(=O)Nc1ccc(Cc2ccc(CCCCCCC(=O)O)cc2)cc1`, in experiment [1], the Inhibition came out at 41%. `O=C(O)CCCCCCc1ccc(Cc2ccccc2Cl)cc1` returned an Inhibition in experiment [1] of 0%. The same measure, in the same setting: the same measure for `c1ccc(CCCc2ccc(CCCCCCC3N=NN=N3)s2)cc1`: 29%; for `O=C(O)CCCCCCc1ccc(-c2ccccc2)s1`: 67%; for `O=C([O-])CCCCCCCc1ccc(CCCc2ccccc2)s1.[Na+]`: 0%. Same read-out and setting: the same measure for `O=C(O)CCCCCCc1ccc(Cc2cccc3ccccc23)cc1`: 0%; for `O=C(O)CNC(=O)CCCc1ccc(CCCc2ccccc2)s1`: 53%. With `O=C(O)CCCCCCc1ccc(CCCc2ccccc2)s1`, the inhibition was 0% in experiment [5], 44% in experiment [7] and 82% in experiment [8]. For the same compound, inhibition in experiment [2] was half-maximal at 2.9 µM (IC50). With `COc1ccc(Cc2ccc(CCCCCCC(=O)O)cc2)cc1`, half-maximal inhibition in experiment [2] (IC50) was put at 9.2 µM. The compound further registered an inhibition in experiment [3] of 69%. `O=C(O)CCCCCCc1ccc(-c2ccccc2)cc1` showed an Inhibition in experiment [1] of 41%. In turn, `O=C(O)CCCCCCc1ccc(CCCc2ccc(O)cc2)s1` registered an Inhibition in experiment [1] of 69%. For `Nc1ccc(Cc2ccc(CCCCCCC(=O)O)cc2)cc1`, the values for the inhibition in experiment [4], in experiment [5] and in experiment [3] were 31%, 29% and 89%, respectively. The compound further yielded an IC50 in experiment [2] of 0.9 µM. Turning to `O=C(O)CCCCCCc1ccc(Cc2ccc(C(F)(F)F)cc2)cc1`, the IC50 in experiment [2] amounted to 188 µM. Also, the inhibition in experiment [3] was 19%. Consider `O=C(O)CCCCCCc1ccc(Cc2cnc3ccccc3c2)cc1`, for which the inhibition in experiment [4] turned out to be 27%; in experiment [5], 27%; in experiment [7] it was 19%; in experiment [3], 85%. This compound also displayed a 50% inhibitory concentration (IC50) in experiment [2] of 5 µM. For `O=C(O)CCCCCCc1ccc(Cc2ccccn2)cc1`, in experiment [2], the half-maximal inhibitory concentration (IC50) was determined as 7.7 µM. In addition, the inhibition in experiment [3] turned out to be 76%. On to `O=C(O)CCCCCCc1ccc(CCCc2cccc(Cl)c2)s1`, for which, in experiment [1], the Inhibition is given as 45%.

For the compound `O=C([O-])CCCCc1ccc(CCCc2ccccc2)s1.[Na+]`, the Inhibition in experiment [1] was determined as 0%. `O=C(O)CCCCCCCc1ccc(CCCc2ccccc2)cc1` yielded an Inhibition in experiment [1] of 45%.

Consider `O=C(O)CCCCCOc1ccc(Cc2ccccc2)cc1`, for which, in experiment [1], the Inhibition came out at 69%.

Compound `O=C(O)CCCCCSc1ccc(Cc2ccccc2)cc1` returned an IC50 in experiment [2] of 9.1 µM. The inhibition in experiment [3] is 82%. In turn, `O=C(O)CCCCCc1ccc(CCCc2ccccc2)s1` came in with an Inhibition in experiment [1] of 61%. Regarding `O=C([O-])CCCCc1ccc(CCCc2ccccc2)cc1.[Na+]`, the Inhibition in experiment [1] is reported as 35%. The same measure, in the same setting: the same measure for `O=C(O)CCCCCC(=O)c1ccc(CCCc2ccccc2)s1`: 66%. Regarding `O=C(O)CCCCCCc1ccc(Cc2ccc(O)cc2)cc1`, in experiment [1], the Inhibition worked out at 56%. Take `O=C(O)CCCCCSc1ccc(CCCc2ccccc2)cc1`: the inhibition turned out to be 12% in experiment [4], 20% in experiment [7] and 74% in experiment [3]. The same compound showed an IC50 in experiment [2] of 6.2 µM. Compound `O=C(O)CCCCCS(=O)(=O)c1ccc(Cc2ccccc2)cc1` gave an Inhibition in experiment [1] of 2%. `COC(=O)COCCCCc1ccc(CCCc2ccccc2)s1` had an Inhibition in experiment [1] of 66%. Still for that read-out and setting: the same measure for `CC(C)(C)c1ccc(Cc2ccc(CCCCCCC(=O)O)cc2)cc1`: 0%. For `O=C(O)CCCC(=O)CCc1ccc(CCCc2ccccc2)s1`, half-maximal inhibition in experiment [2] (IC50) required 6.3 µM. In experiment [3], this compound had an inhibition of 82%. In experiment [1], `CC(C)(CCCCCc1ccc(CCCc2ccccc2)s1)C(=O)O` showed an Inhibition of 46%. As for `O=C(O)CCCCCCc1ccc(CCCc2ccccc2)cc1`, the values for the inhibition in experiment [7] and in experiment [3] were 15% and 76%, respectively. The compound further gave a half-inhibitory concentration (IC50) in experiment [2] of 3.4 µM. Regarding `CS(=O)(=O)Nc1ccc(Cc2ccc(CCCCCCC(=O)O)cc2)cc1`, the Inhibition in experiment [1] is listed as 0%. In experiment [2], `Cc1ccc(Cc2ccc(CCCCCCC(=O)O)cc2)cc1` showed an IC50 of 21.1 µM. Also, the inhibition in experiment [3] was 63%.

The compound `O=C(O)CCCCCCc1ccc(Cc2ccc3ccccc3n2)cc1` registered an Inhibition in experiment [1] of 48%. In experiment [2], `NC(=O)Nc1ccc(Cc2ccc(CCCCCCC(=O)O)cc2)cc1` registered an IC50 of 1.7 µM. For the same compound, the inhibition in experiment [3] was 100%.

On to `NC(=O)CCCCCCc1ccc(CCCc2ccccc2)s1`, for which the Inhibition in experiment [1] amounted to 0%. The same measure, in the same setting: the same measure for `CNc1ccc(Cc2ccc(CCCCCCC(=O)O)cc2)cc1`: 78%. The compound `O=C(O)CCCCCCc1ccc(CCc2ccccc2)s1` had an IC50 in experiment [2] of 3.5 µM. This compound also gave an inhibition in experiment [3] of 86%.

For `O=C(O)CCCCCCc1ccc(Cc2ccc([N+](=O)[O-])cc2)cc1`, the IC50 in experiment [2] was found to be 72.5 µM. Further, the inhibition in experiment [3] was 53%.

For `O=C(O)CCCCCCc1ccc(Cc2ccncc2)cc1`, in experiment [1], the Inhibition is 43%. On the same count and under the same terms, the same measure for `O=C([O-])CCCCCCc1ccc(CCCCc2ccccc2)s1.[Na+]`: 0%; for `CN(C)c1ccc(Cc2ccc(CCCCCCC(=O)O)cc2)cc1`: 29%. Same read-out and setting: the same measure for `N#CCCCCCCc1ccc(CCCc2ccccc2)s1`: 0%. On to `O=C(O)CCCC(O)CCc1ccc(CCCc2ccccc2)s1` (configuration not stated), for which the IC50 in experiment [2] was found to be 6.2 µM. Also, the inhibition in experiment [3] amounted to 73%.
